# Hits are enriched below; roughly 3.1% of the tested compounds scored in any of these assays.
# KCNK3 inh: human KCNK3 channel inhibition, primary screen | 340,000 tested, 0.84% active | O14649 | B-score at 10 µM | CHO-KCNK3 thallium flux, FluxOR fluorescence; stronger effect = lower value;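 active means B-score under library mean minus 4 SD, starting fluorescence ratio at most library mean plus 5 SD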;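 further: more negative B-score means stronger inhibition of thallium flux through KCNK3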
# Target sequence (O14649 whole entry, looked up): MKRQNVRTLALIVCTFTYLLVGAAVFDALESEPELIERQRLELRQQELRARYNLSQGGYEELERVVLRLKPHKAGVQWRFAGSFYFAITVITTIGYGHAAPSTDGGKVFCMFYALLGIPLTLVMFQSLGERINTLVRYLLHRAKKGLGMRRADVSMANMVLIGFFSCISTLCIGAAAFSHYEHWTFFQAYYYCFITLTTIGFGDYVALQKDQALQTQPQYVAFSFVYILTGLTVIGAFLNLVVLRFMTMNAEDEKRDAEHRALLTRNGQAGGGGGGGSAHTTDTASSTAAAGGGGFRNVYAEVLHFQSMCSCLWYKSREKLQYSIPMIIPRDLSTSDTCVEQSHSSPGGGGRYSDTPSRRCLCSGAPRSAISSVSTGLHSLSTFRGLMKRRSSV
# KCNQ1 act: potentiators or activators of human KCNQ1 potassium channel; CHO-K1 KCNQ1, thallium flux FluxOR fluorescence; stronger effect = higher value; B-score at 10 µM; 310,000 tested, 0.35% active;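 active means fluorescence ratio B-score, a plate-corrected score, at least three library SD, with initial intensity B-score within 5 SD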
#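 assay system = KCNQ1-transfected CHO-K1 cells | medium = assay buffer with matched DMSO | probe or stimulus = depolarizing K+/Tl+ stimulus, K2SO4 and Tl2SO4 each 12.5 mM in 5x stock | dosing = single dose | incubation = dye 90 min, compound 20 min, room temperature | detection = kinetic FluxOR fluorescence, 10 s baseline plus 110 s post-stimulus | evaluation = ratio B score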
# KCNK9 inh: inhibitors of human KCNK9 two-pore domain potassium channel | Q9NPC2 | HEK293 KCNK9, FluxOR thallium flux fluorescence; stronger effect = lower value | B-score at 10 µM | 310,000 tested, 1.2% active | AID 488922;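 active means ratio B-score over 3 SD below the library mean, with starting fluorescence within 5 SD of its mean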;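 further: negative B-score means less thallium flux so channel inhibition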
# Target sequence (Q9NPC2 whole entry, looked up, the tested form may be a part): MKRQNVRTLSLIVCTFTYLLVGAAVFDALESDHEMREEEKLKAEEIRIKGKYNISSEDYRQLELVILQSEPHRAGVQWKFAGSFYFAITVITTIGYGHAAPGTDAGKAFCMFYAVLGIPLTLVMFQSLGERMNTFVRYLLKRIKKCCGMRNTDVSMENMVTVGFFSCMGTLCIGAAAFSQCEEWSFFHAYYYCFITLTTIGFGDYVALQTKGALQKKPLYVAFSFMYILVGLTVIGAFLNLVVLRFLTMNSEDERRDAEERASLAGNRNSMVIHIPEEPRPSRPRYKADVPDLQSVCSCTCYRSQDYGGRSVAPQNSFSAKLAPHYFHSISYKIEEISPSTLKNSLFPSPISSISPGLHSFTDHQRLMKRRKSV
# KCNQ1 inh: blocks the human KCNQ1 potassium channel; P51787; CHO-K1 KCNQ1, FluxOR thallium flux fluorescence; stronger effect = higher value; B-score at 10 µM; 310,000 tested, 1.3% active; AID 2642;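 active means compounds whose thallium flux B-score, printed positive for inhibition, exceeds three library SD while starting fluorescence stays within three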;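 further: channel opened by potassium depolarization with thallium stimulus after 20 min compound exposure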
# hERG rescue: compounds protecting human hERG from proarrhythmic drug block. Q12809. CHO-hERG, FluxOR thallium flux, dofetilide IC70 present. activation (rescue from dofetilide block), less the hit threshold, % at 10 µM. 310,000 tested, 0.51% active;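 active means activation above the mean of controls blocked by dofetilide plus 5 SD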;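 further: thallium influx through hERG after potassium depolarization seen as dye fluorescence rise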
# KCNQ1 inh valid: human KCNQ1 channel inhibition, validation assay | shares compounds with KCNQ1 inh | KCNQ1 cell line, FluxOR thallium flux fluorescence | inhibition, % at 10 µM | 1,600 tested, 93% active | AID 588353;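 active means primary screen active, with duplicate mean exceeding buffer control mean plus 3 SD of buffer wells, cut at about 28% in these data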
# CHO Tl flux: activity in parental CHO cells lacking KCNQ1; 1,600 tested, 21% active; shares compounds with KCNQ1 inh; AID 588366; parental CHO-K1, FluxOR thallium flux fluorescence ratio; stronger effect = lower value; zero means no signal rise above baseline; fluorescence ratio (Tl flux) at 10 µM;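 active means mean of duplicate thallium-flux fluorescence ratios in parental host cells more than 5 SD below the buffer control mean, cut at about 0.38 in these data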;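 further: ratio is peak minus minimum fluorescence divided by baseline fluorescence; actives read low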
# KCNQ1 ephys val: confirmation of human KCNQ1 potassium channel inhibitors by electrophysiology | shares compounds with KCNQ1 inh | 490 tested, 20% active | KCNQ1-CHO cells, automated patch clamp current | calls only at 10 µM;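 active means KCNQ1 current drop exceeding 3 SD of negative control wells, seen in both duplicate runs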;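 further: steady state current during a 2 s step from -80 to +40 mV; negative values mean current inhibition and positive values mean potentiation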
# KCNQ2 inh: selectivity of KCNQ1 inhibitors: inhibition of rat KCNQ2 channel. shares compounds with KCNQ1 inh. KCNQ2 cells, FluxOR thallium flux fluorescence. inhibition, % at 10 µM. 1,600 tested, 71% active. AID 651746;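 active means mean percent inhibition of the KCNQ2 thallium signal more than 5 SD above the buffer-only control wells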;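 further: KCNQ2 expressed in CHO cells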
# KCNQ1 KCNE1 spec: human KCNQ1/KCNE1 inhibition in KCNQ1 specificity screen; shares compounds with KCNQ1 inh; KCNQ1/KCNE1 cells, FluxOR thallium flux fluorescence; inhibition, % at 10 µM; 1,600 tested, 77% active; AID 652147;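 active means mean percent inhibition of duplicate wells above the buffer-only control mean plus 3 SD of those controls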
# A number is an active result; i = inactive; nt = no result shown; + = active, no number.
SMILES,KCNK3 inh,KCNQ1 act,KCNK9 inh,KCNQ1 inh,hERG rescue,KCNQ1 inh valid,CHO Tl flux,KCNQ2 inh,KCNQ1 KCNE1 spec,others
CCN1CCN(c2cc(C)c3cc(NC(=O)c4cccc(OC)c4)ccc3n2)CC1,i,i,i,i,i,nt,nt,nt,nt,
CC1CCN(c2nnc(-c3ccccc3)c3ccccc23)CC1,i,i,i,6,i,92,i,90%,143%,KCNQ1 ephys val=i
CCOC(=O)c1cc(C#N)c(Oc2ccccc2OC)nc1-c1ccccc1,i,i,i,7,i,92,i,80%,94%,KCNQ1 ephys val=i
Cc1cc(C(=O)NC2CCCc3c2cnn3-c2cccc(C)c2C)n(C)n1 (stereo not given),i,i,i,16,i,84.5,i,60.0%,46.5%,
CCOc1ccccc1OCCCC(=O)ON=C(N)c1ccccc1,i,nt,nt,nt,nt,nt,nt,nt,nt,
Cn1nccc1C(=O)NC1CCCc2c1cnn2-c1ccc(C(C)(C)C)cc1 (stereo not given),i,i,i,9,i,94.5,i,92.7%,43.0%,KCNQ1 ephys val=i
CC1(C)Cc2ccccc2-c2nc(-c3ccccc3)oc(=O)c21,i,i,i,10,i,102,i,99%,130%,
CCc1noc(C)c1C(=O)N1CCCSC1=Nc1ccccc1Cl,i,i,i,7,i,80,i,66%,110%,
CCN(CC)CCN(C(=O)c1ccc2c(c1)OCCO2)c1nc2cc3c(cc2s1)OCO3,i,i,i,7,i,50,i,81%,84%,
CCc1ccc(-c2cc(-c3n[nH]c(=S)n3CC)c3ccccc3n2)cc1,nt,i,i,i,i,nt,nt,nt,nt,
Cc1ccc(-n2cc(-c3ccccc3)c3c(N4CCOCC4)ncnc32)cc1,i,i,i,12,i,94,i,107%,134%,KCNQ1 ephys val=i
Cc1cc(NC(=S)Nc2cccnc2)ccc1Br,i,i,i,10,i,67,i,i,i,
Cc1ccc(-n2cccn2)c(CN2CCCC(C(=O)c3sccc3C)C2)c1 (stereo not given),i,i,i,9,i,72,i,99%,54%,
O=C(Nc1ccc(CN2CCCCC2)cc1)c1c(F)c(F)c(F)c(F)c1F,i,i,i,6,i,74,i,i,44%,
Cc1ccc(C)c(C(=O)CCC(=O)NNC(=O)c2cccs2)c1,i,nt,nt,nt,nt,nt,nt,nt,nt,
Cc1occc1-c1nnc(SCC(=O)N2CCOCC2)n1CCc1ccccc1,i,i,i,6,i,36.5,i,i,45.0%,
CCOC(=O)C1CCN(c2ncnc3c2[nH]c2cccc(OC)c23)CC1,i,i,i,i,i,nt,nt,nt,nt,
Cc1ccc(NC(=O)Nc2ccc(F)cc2)cc1Cl,i,i,i,10,i,70,i,61%,i,
Cc1ccc(S(=O)(=O)Nc2ccc(SC(F)F)cc2)c(C)c1,i,i,i,6,i,26,i,i,136%,
CCN1C[C@@H]2[C@@H]3C(=O)N(Cc4ccccc4)C(=O)[C@@H]3[C@](CC)(C1=O)N2C(=O)c1ccc(Cl)c(Cl)c1,i,nt,nt,nt,nt,nt,nt,nt,nt,
O=C(NCc1ccccc1Cl)c1cc(=O)[nH]c2ccccc12,i,i,i,i,i,nt,nt,nt,nt,
CCN(CC)S(=O)(=O)c1ccc2oc(C(=O)NCC3COc4ccccc4O3)c(C)c2c1 (stereo not given),i,i,i,8,i,96,i,81%,128%,KCNQ1 ephys val=i
CCOC(=O)C1CCN(c2ncnc3c2c(-c2ccccc2)cn3-c2ccccc2)CC1,i,i,i,9,i,138,i,104%,+,KCNQ1 ephys val=i
O=C(NC1CCCCC1)N1CCSC1=Nc1ccccc1,i,i,i,10,i,103,i,110%,111%,KCNQ1 ephys val=i
CCOCCN1CCN(c2c(CC)c(C)nc3cc(-c4cc(OC)cc(OC)c4)nn23)CC1,i,i,-7.22,i,i,nt,nt,nt,nt,
SMILES,KCNK3 inh,KCNQ1 act,KCNK9 inh,KCNQ1 inh,hERG rescue,KCNQ1 inh valid,CHO Tl flux,KCNQ2 inh,KCNQ1 KCNE1 spec,others
CCC(C)NC(=O)CCc1c(C)nc2nc(-c3cc(OC)cc(OC)c3)nn2c1C (stereo not given),i,i,i,8,i,+,i,i,i,KCNQ1 ephys val=i
CCOc1ccccc1NC(=O)c1ccccc1NC(=O)c1ccco1,i,i,i,i,i,nt,nt,nt,nt,
CC(=O)c1cccc(NC(=O)C2C(c3ccccc3)C2(Cl)Cl)c1 (stereo not given),i,i,i,i,i,nt,nt,nt,nt,
O=C1CCCc2[nH]nc(-c3cccnc3)c21,i,i,i,i,i,nt,nt,nt,nt,
CC1CCN(c2ccc(NC(=O)C3CCCN3S(=O)(=O)c3ccc(F)cc3)cc2)CC1 (stereo not given),i,nt,nt,nt,nt,nt,nt,nt,nt,
C=CCc1cccc(/C=N/NC(=O)C(=O)Nc2ccc(C)cc2)c1O,i,i,i,i,i,nt,nt,nt,nt,
O=C(NC(=S)Nc1cccnc1)c1ccccc1,i,i,i,i,i,nt,nt,nt,nt,
C(=C\c1ccccc1)/CSc1nnc(-c2ccccc2)n1Cc1ccco1,i,i,i,i,i,nt,nt,nt,nt,
CCOC(=O)C(C)On1c(-c2cccc(Cl)c2)nc2ccc([N+](=O)[O-])cc21 (stereo not given),i,i,i,15,i,153.5,0.34,130.7%,+,
O=C(OCCN1C(=O)c2cccc3c(N4CCOCC4)ccc(c23)C1=O)c1ccc(Cl)cc1,i,i,i,10,i,+,0.087,i,i,
Cc1cc(C=C2C(=O)c3ccccc3C2=O)c(C)n1C,i,i,i,i,i,nt,nt,nt,nt,
CN(CC(=O)Nc1cccc(F)c1)C(=O)c1cccc(S(=O)(=O)N2CCN(c3ccc(F)cc3)CC2)c1,i,nt,nt,nt,nt,nt,nt,nt,nt,
CCn1c(-c2cc(-c3cccc(OC)c3)nc3ccccc23)n[nH]c1=S,i,i,i,6,i,80,i,i,95%,
O=C(C[C@@H]1C/C=C\C[C@@H](NC(=O)OCC2c3ccccc3-c3ccccc32)C(=O)OCCNC1=O)N[C@@H](CO)Cc1ccccc1,i,nt,nt,nt,nt,nt,nt,nt,nt,
Cc1nc2ccc([N+](=O)[O-])cc2[nH]1,i,i,i,i,i,nt,nt,nt,nt,
O=c1c2c(nc3n1CCCCC3)-c1ccccc1CC21CCCCC1,i,i,i,7,i,104,i,106%,88%,KCNQ1 ephys val=i
COCCN1CCN(c2cc(-c3ccccc3)nc3cc(-c4cccc(F)c4)nn23)CC1,i,i,i,6,i,118,0.34,133%,156%,

# Compound activity: PubChem BioAssay, Johns Hopkins Ion Channel Center
